Test results taken from ChEMBL document CHEMBL4196093, “Small-Molecule Activator of UNC-51-Like Kinase 1 (ULK1) That Induces Cytoprotective Autophagy for Parkinson's Disease Treatment” (J Med Chem, 2018).

Tests used:
[1] = molecular target: T1, Serine/threonine-protein kinase ULK1 (Homo sapiens) (UniProt O75385); experiment: Induction of ULK1-mediated autophagy in human SH-SY5Y cells at 1 uM after 6 hrs by MDC-staining based flow cytometric analysis relative to control; assay type: cell-based
T1 sequence (whole entry): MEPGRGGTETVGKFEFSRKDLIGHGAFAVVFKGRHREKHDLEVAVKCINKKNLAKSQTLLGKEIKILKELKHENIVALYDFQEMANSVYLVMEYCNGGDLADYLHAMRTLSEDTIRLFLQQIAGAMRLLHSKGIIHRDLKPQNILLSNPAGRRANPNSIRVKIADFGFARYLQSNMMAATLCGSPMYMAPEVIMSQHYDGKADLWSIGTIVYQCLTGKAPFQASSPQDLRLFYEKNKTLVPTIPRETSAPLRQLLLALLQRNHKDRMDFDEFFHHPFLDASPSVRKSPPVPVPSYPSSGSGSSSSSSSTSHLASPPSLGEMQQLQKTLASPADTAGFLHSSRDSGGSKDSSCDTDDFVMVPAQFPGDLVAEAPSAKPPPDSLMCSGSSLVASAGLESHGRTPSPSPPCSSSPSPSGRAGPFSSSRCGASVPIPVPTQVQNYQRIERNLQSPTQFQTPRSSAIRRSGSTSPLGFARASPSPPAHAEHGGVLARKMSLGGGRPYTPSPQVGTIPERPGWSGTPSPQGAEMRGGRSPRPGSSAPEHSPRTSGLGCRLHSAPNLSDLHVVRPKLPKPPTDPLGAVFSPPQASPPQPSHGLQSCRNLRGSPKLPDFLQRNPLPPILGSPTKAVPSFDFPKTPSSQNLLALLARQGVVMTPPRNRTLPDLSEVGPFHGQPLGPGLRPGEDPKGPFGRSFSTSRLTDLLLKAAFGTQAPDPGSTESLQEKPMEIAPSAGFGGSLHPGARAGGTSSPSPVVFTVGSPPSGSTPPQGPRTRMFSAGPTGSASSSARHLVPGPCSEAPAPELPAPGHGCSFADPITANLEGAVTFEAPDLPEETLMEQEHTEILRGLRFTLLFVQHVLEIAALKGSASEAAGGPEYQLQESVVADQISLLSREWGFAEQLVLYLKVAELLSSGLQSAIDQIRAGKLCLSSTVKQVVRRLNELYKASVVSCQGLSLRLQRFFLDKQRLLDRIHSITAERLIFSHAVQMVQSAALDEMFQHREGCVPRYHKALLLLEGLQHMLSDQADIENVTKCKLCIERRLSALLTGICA
Method in brief: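 Autophagy scored as percentage of MDC-positive SH-SY5Y cells by flow cytometry after 1 µM compound; mean ± SEM.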

[2] = molecular target: T1, Serine/threonine-protein kinase ULK1 (Homo sapiens); experiment: Induction of human recombinant N-terminal GST tagged-ULK1 (1 to 649 residues) kinase activity expressed in baculovirus infected insect Sf9 cells at 100 nM using MBP as substrate after 60 mins by ADP-glo assay relative to control
Method in brief: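 Recombinant human ULK1 (10 ng) with MBP (0.1 µg/µl)/10 µM ATP and compound at 100 nM in 40 mM Tris pH 7.5, 20 mM MgCl2, 50 µM DTT, 0.1 mg/ml BSA. Incubated 60 min at room temperature; ADP-Glo luminescence read. Three independent experiments, mean ± SEM.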

Compound | Activity [1] [%] | Activity [2] [%]
O=C(Nc1ccccc1Cl)N[C@@H](C(=O)Nc1cccc(Br)c1)c1ccccc1 | 26.3 | 161
COc1ccc(N2CCN(CC(OC(=O)c3ccc(C)cc3)c3ccccc3)CC2)cc1 (configuration not stated) | 4.51 | 139
COc1ccc(NC(=O)N[C@@H](C(=O)Nc2cccc(Br)c2)c2ccccc2)cc1 | 28.6 | 157
O=C(Nc1cccc(Cl)c1)N[C@@H](C(=O)Nc1cc(F)ccc1F)c1ccccc1 | 24.7 | 159
Cc1ccccc1NC(=O)[C@H](NC(=O)Nc1ccccc1Cl)c1ccccc1 | 36.8 | 30.4
CN1CCN(CC(OC(=O)c2ccc(-c3ccccc3)cc2)c2ccccc2)CC1 (configuration not stated) | 7.41 | 142
Cc1ccc(NC(=O)N[C@@H](C(=O)Nc2cc(F)ccc2F)c2ccccc2)cc1 | 24 | 153
Cc1cccc(C)c1NC(=O)N[C@@H](C(=O)N[C@H](C)c1ccccc1)c1ccccc1 | 16.2 | 144
COc1ccc(N2CCN(CC(OC(=O)c3ccccc3F)c3ccccc3)CC2)cc1 (configuration not stated) | 11.8 | 152
Cc1ccc(NC(=O)N[C@@H](C(=O)N[C@H](C)c2ccccc2)c2ccccc2)cc1 | 16.6 | 148
O=C(Nc1cccc(Cl)c1)N[C@@H](C(=O)Nc1cccc(Br)c1)c1ccccc1 | 24.1 | 152
Cc1ccccc1NC(=O)[C@H](NC(=O)Nc1cccc(Cl)c1)c1ccccc1 | 27.4 | 156
CN1CCN(CC(OC(=O)c2ccccc2)c2ccccc2)CC1 (configuration not stated) | 9.59 | 156
Cc1ccc(NC(=O)N[C@@H](C(=O)Nc2ccccc2C)c2ccccc2)cc1 | 34.9 | 174
CN1CCN(CC(OC(=O)c2cccc(Br)c2)c2ccccc2)CC1 (configuration not stated) | 11.4 | 159
C[C@@H](NC(=O)[C@H](NC(=O)Nc1ccc(C(F)(F)F)cc1)c1ccccc1)c1ccccc1 | 38.3 | 209
Cc1ccccc1NC(=O)[C@H](NCCc1ccc([N+](=O)[O-])cc1)c1ccccc1 | 16.6 | 142
COc1ccc(N2CCN(CC(OC(=O)c3ccc(F)cc3)c3ccccc3)CC2)cc1 (configuration not stated) | 11.1 | 168
Cc1ccccc1NC(=O)[C@H](NCCc1ccc(F)cc1)c1ccccc1 | 24.5 | 164
O=C(Nc1ccc(F)cc1F)[C@H](NCCc1ccc(Cl)c(Cl)c1)c1ccccc1 | 31.4 | 174
O=C(Nc1cccc2ccccc12)N[C@@H](C(=O)Nc1cc(F)ccc1F)c1ccccc1 | 22.3 | 151
COc1ccc(N2CCN(CC(OC(=O)c3ccc(Cl)cc3Cl)c3ccccc3)CC2)cc1 (configuration not stated) | 11.8 | 150
O=C(Nc1cc(F)ccc1F)[C@H](NC(=S)Nc1ccccc1)c1ccccc1 | 39.4 | 197
COc1ccc(NC(=O)N[C@@H](C(=O)N[C@H](C)c2ccccc2)c2ccccc2)cc1 | 19.2 | 145

Further lines, results first:

Activity [1] [%] | Activity [2] [%] | Compound
36.2 | 179 | Cc1ccccc1NC(=O)[C@H](NC(=S)Nc1ccccc1)c1ccccc1
43.1 | 205 | Cc1ccccc1NC(=O)[C@H](NC(=S)Nc1cc(C(F)(F)F)cc(C(F)(F)F)c1)c1ccccc1
36.7 | 170 | COc1ccc(CCNC(=S)N[C@@H](C(=O)Nc2ccccc2)c2ccccc2)cc1OC
14.2 | 171 | COc1ccc(N2CCN(CC(OC(=O)c3ccc(C(F)(F)F)cc3)c3ccccc3)CC2)cc1 (configuration not stated)
19.3 | 158 | C[C@@H](NC(=O)[C@H](NC(=O)Nc1ccccc1Cl)c1ccccc1)c1ccccc1
24.4 | 146 | Cc1ccccc1NC(=O)[C@H](NC(=O)Nc1cccc2ccccc12)c1ccccc1
6.22 | 139 | COc1ccc(CC(=O)OC(CN2CCN(C)CC2)c2ccccc2)cc1OC (configuration not stated)
30.9 | 153 | COc1ccc(NC(=O)N[C@@H](C(=O)N[C@H](C)c2cc(F)ccc2F)c2ccccc2)cc1
33.5 | 163 | COc1ccc(CCNC(=O)N[C@@H](C(=O)Nc2ccc(C(F)(F)F)cc2)c2ccccc2)cc1OC
20.2 | 149 | CN(C)c1ccc(CCN[C@@H](C(=O)Nc2ccc(F)cc2F)c2ccccc2)cc1
27.1 | 155 | Cc1cccc(C)c1NC(=O)N[C@@H](C(=O)Nc1cccc(Br)c1)c1ccccc1
22.7 | 169 | C[C@@H](NC(=O)[C@H](NC(=O)Nc1cccc(Cl)c1)c1ccccc1)c1ccccc1
13.8 | 139 | Cc1ccc(CCN[C@@H](C(=O)Nc2ccccc2C)c2ccccc2)cc1
39.6 | 217 | O=C(Nc1cccc(Br)c1)[C@H](NC(=S)Nc1cc(C(F)(F)F)cc(C(F)(F)F)c1)c1ccccc1
19.6 | 149 | C[C@@H](NC(=O)[C@H](NC(=O)Nc1cccc2ccccc12)c1ccccc1)c1ccccc1
20.3 | 153 | Cc1ccccc1NC(=O)[C@H](NCCc1ccc(Cl)c(Cl)c1)c1ccccc1

Activity [1] [%] | Activity [2] [%] | Compound
28.2 | 171 | O=C(Nc1ccc(F)cc1F)[C@H](NCCc1ccc(Br)cc1)c1ccccc1
24.6 | 150 | O=C(Nc1cccc2ccccc12)N[C@@H](C(=O)Nc1cccc(Br)c1)c1ccccc1
43.6 | 227 | O=C(Nc1ccc(C(F)(F)F)cc1)N[C@@H](C(=O)Nc1cc(F)ccc1F)c1ccccc1
32.9 | 178 | C[C@@H](NC(=O)[C@H](NC(=S)Nc1cc(C(F)(F)F)cc(C(F)(F)F)c1)c1ccccc1)c1ccccc1
13.5 | 143 | Cc1ccccc1NC(=O)[C@H](NCCc1ccc(N(C)C)cc1)c1ccccc1
16.2 | 140 | COc1cccc(CCN[C@@H](C(=O)Nc2ccccc2C)c2ccccc2)c1
24.3 | 148 | COc1ccc(CCNC(=O)N[C@@H](C(=O)Nc2ccc(C)cc2)c2ccccc2)cc1OC
6.56 | 149 | CN1CCN(CC(OC(=O)c2ccccc2F)c2ccccc2)CC1 (configuration not stated)
32.1 | 198 | O=C(Nc1ccc(F)cc1F)[C@H](NCCc1ccc(O)cc1)c1ccccc1
25.4 | 147 | Cc1ccc(NC(=O)N[C@@H](C(=O)Nc2cccc(Br)c2)c2ccccc2)cc1
22.4 | 151 | COc1ccc(CCN[C@@H](C(=O)Nc2ccc(F)cc2F)c2ccccc2)cc1OC
20.9 | 139 | COc1ccc(CCNC(=O)N[C@@H](C(=O)Nc2cccc3ccccc23)c2ccccc2)cc1OC
26.2 | 168 | O=C(Nc1ccc(F)cc1F)[C@H](NCCc1cccc2ccccc12)c1ccccc1
31.1 | 168 | COc1ccc(CCNC(=O)N[C@@H](C(=O)Nc2cccc(Cl)c2)c2ccccc2)cc1OC
24.9 | 147 | Cc1cccc(C)c1NC(=O)N[C@@H](C(=O)Nc1cc(F)ccc1F)c1ccccc1
11 | 137 | Cc1ccccc1NC(=O)[C@H](NCCc1cccc2ccccc12)c1ccccc1
